Experimental findings from ChEMBL document CHEMBL1158163, “A re-examination of the difluoromethylenesulfonic acid group as a phosphotyrosine mimic for PTP1B inhibition” (Bioorg Med Chem, 2008) are described below.

Starred links: 1 amine or outer side, 2 acyl side, 3 side chain; linkers in the order of their positions; H or OH if unused. Non-standard residues stand in square brackets, D forms with d. Residues, ends and D or L forms follow the SMILES beside them. X1 = O=C([C@@H](Cc1cccc(C(F)(F)S(=O)(=O)O)c1)N[*:1])[*:2]; X3 = O=C([C@@H](Cc1cccc(C(F)(F)P(=O)(O)O)c1)N[*:1])[*:2]; X2 = O=C([C@@H](Cc1cccc(CS(=O)(=O)O)c1)N[*:1])[*:2]

The target in this test is T1, Tyrosine-protein phosphatase non-receptor type 1 (Homo sapiens, UniProt P18031).
T1 sequence (P18031 whole entry): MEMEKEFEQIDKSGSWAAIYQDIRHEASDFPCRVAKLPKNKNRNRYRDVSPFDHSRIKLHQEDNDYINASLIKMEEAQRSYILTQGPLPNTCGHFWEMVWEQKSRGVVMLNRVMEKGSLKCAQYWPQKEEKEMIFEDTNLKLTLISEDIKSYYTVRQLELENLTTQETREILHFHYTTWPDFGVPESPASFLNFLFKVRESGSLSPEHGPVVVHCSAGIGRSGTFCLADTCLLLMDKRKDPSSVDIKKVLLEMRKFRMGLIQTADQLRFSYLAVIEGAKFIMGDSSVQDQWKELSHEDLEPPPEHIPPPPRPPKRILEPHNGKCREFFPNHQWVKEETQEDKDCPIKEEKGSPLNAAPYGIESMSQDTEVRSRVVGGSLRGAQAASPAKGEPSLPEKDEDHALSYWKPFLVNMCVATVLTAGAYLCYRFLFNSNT
Briefly: Inhibition of human PTP1B expressed in Escherichia coli BL21(DE3) cells. In a few lines: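 IC50 assay at 25 °C in 50 mM Bis–Tris HCl pH 6.3 with 2% glycerol, 0.1% Triton X-100, 4% DMSO, 4.5 mM DTT, 1.8 mM EDTA (final). DiFMUP substrate at Km (5 µM). Reaction started by adding PTP1B. DiFMU fluorescence (ex 360/em 460 nm) followed for 10 min. Initial rates Vi/Vo fitted semi-log to Vi = Vo/[1+([I]/IC50)^S]+B.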
By IC50 is commonly meant the midpoint of a concentration-inhibition curve. As usually defined, the Ki is the dissociation constant of the complex between target and ligand, obtained from inhibition or displacement. The compound `NS(=O)(=O)C(F)(F)c1cc(-c2ccc(CSCc3ccc(C(F)(F)S(=O)(=O)O)c(Br)c3)cc2)ccc1Br` registered an IC50 of 6 µM and a Ki of 3.3 µM.

As for `NS(=O)(=O)c1cc(-c2ccc(CSCc3ccc(C(F)(F)P(=O)(O)O)c(Br)c3)cc2)ccc1Br`, the IC50 is 0.006 µM.

For the compound `NS(=O)(=O)c1cc(-c2ccc(CSCc3ccc(C(F)(F)S(=O)(=O)O)c(Br)c3)cc2)ccc1Br`, the IC50 is 13 µM and the Ki was 10.6 µM.

`CC(C)C[C@H](NC(=O)[C@@H](Cc1cccc(C(F)(F)S(=O)(=O)O)c1)NC(=O)[C@H](CCC(=O)O)NC(=O)[C@H](CC(=O)O)NC(=O)[C@H](C)NC(=O)[C@@H](N)CC(=O)O)C(N)=O` (H-DADE[X1]L-NH2) yielded an IC50 of 10 µM.

`CC(C)C[C@H](NC(=O)[C@@H](Cc1cccc(CS(=O)(=O)O)c1)NC(=O)[C@H](CCC(=O)O)NC(=O)[C@H](CC(=O)O)NC(=O)[C@H](C)NC(=O)[C@@H](N)CC(=O)O)C(N)=O` (H-DADE[X2]L-NH2) displayed a half-inhibitory concentration (IC50) of 44 µM.

Compound `NS(=O)(=O)c1cc(-c2ccc(CSCc3ccc(CS(=O)(=O)O)c(Br)c3)cc2)ccc1Br` returned an IC50 of 19 µM and a Ki of 10.3 µM.

`NS(=O)(=O)C(F)(F)c1cc(-c2ccc(CSCc3ccc(C(F)(F)P(=O)(O)O)c(Br)c3)cc2)ccc1Br` displayed an IC50 of 0.03 µM and a Ki of 0.024 µM.

With `O=P(O)(O)C(F)(F)c1ccc2ccccc2c1`, the IC50 was determined as 35 µM.

As to `CC(C)C[C@H](NC(=O)[C@@H](Cc1cccc(C(F)(F)P(=O)(O)O)c1)NC(=O)[C@H](CCC(=O)O)NC(=O)[C@H](CC(=O)O)NC(=O)[C@H](C)NC(=O)[C@@H](N)CC(=O)O)C(N)=O` (H-DADE[X3]L-NH2), the Ki came out at 0.024 µM.
